# Screens: PubChem BioAssay, Broad Institute
# rRNA inh HTS: selective bacterial rRNA inhibition in E. coli; E. coli WT GFP vs humanized-ribosome RFP mutants, fluorescence, 24 h; active compounds read low; DMSO median 0, no signal -100; GFP signal change (wild-type ribosome), % (no concentration beside the values); 350,000 compounds, 1.6% hits; AID 720706;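 active means significant combined selectivity score with lowered wild-type GFP, culture density cut under 30%, mutant RFP and density less affected; inactive means any of these conditions unmet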
# miR122 inh: blocks miR-122 activity in Huh7 sensor cells. Huh7 miR-122 Renilla luciferase sensor, 48 h; neutral wells = 0, positive control = 100. activation (reporter increase), % at 12.5 µM. 340,000 compounds, 0.3% hits. AID 602342;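 active means mean replicate activation score at least 90 and every replicate individually at or above 90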;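 further: higher luciferase means less miR-122 activity so hits act as miR-122 inhibitors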
# Cneo AK release: Cryptococcus neoformans lysis via adenylate kinase release. C. neoformans lysis, adenylate kinase release luminescence, 4 h; normalised: neutral wells 0, clomiphene wells 100. lysis activity, % at 15 µM. 360,000 compounds, 0.2% hits. AID 651654;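 active means mean lysis activity across replicates of at least 80%, whatever share of replicates individually reach that level; inactive means mean lysis activity below 80%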
#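 read-out = cell lysis signal | test system = log-phase Cryptococcus neoformans yeast cells | input = cells at 5 × 10^6 per mL | medium = fresh YPD growth medium | signal = luminescent adenylate kinase detection reagent | timing = 4 h at 37 °C static, read 1 h later | dosing = single dose | controls = Clomiphene as positive lysis control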
# Env fusion inh: inhibitors of HIV Env-mediated cell fusion; HeLa-JRFL Env/CEM21 cell fusion, luciferase; inhibition, % at 12.3 µM; 360,000 compounds, 1.1% hits; AID 651610;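 active means mean replicate inhibition score of at least 50 and every replicate individually at or above 50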
# GSIS activator: primary screen for activators of insulin secretion dependent on glucose, INS-1E cells, GLuc reporter luminescence. INS-1E GLuc reporter insulin secretion, 2-3 h. activation, % at 16.6 µM. 370,000 compounds, 0.61% hits. AID 743287;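 active means lowest replicate activation of at least 40%, so every replicate reaches that level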
# CFTR F508del cor: CFTR F508del correction in bronchial cells; CFBE cells, YFP halide quenching; stimulated with forskolin plus potentiator P3; % fluorescence drop versus neutral controls; activity (quench increase), % at 7.58 µM; 350,000 compounds, 0.36% hits;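 active means mean added fluorescence quench of at least 8% versus neutral control, with both replicates also reaching 8%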;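 further: cells transiently co-express mutant CFTR-F508del with the halide-sensitive YFP; corrector assay measuring rescue of mutant channel to the surface after 24 h compound exposure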
# Hits are given with their value; 0 = inactive; ? = inconclusive; - = no result shown; ! = not confirmed by another sample; [ ] = another dose, or the depositor's remark. Most compounds without a hit are left out; they make up all but 3.1% or so of the library.
SMILES,rRNA inh HTS,miR122 inh,Cneo AK release,Env fusion inh,GSIS activator,CFTR F508del cor
COc1ccc(-c2nc(CCNC(=O)c3ccco3)cs2)cc1OC,0,0,0,0,89,0
COc1cccc(CN2CC(C(=O)N(C)Cc3nc4ccc(F)cc4[nH]3)CCC2=O)c1 (stereo not given),0,-,0,0,0,0
Cc1ccc(S(=O)(=O)N(C)C[C@@H]2Oc3ccc(NS(=O)(=O)c4ccccc4)cc3CC(=O)N([C@H](C)CO)C[C@@H]2C)cc1,0,0,0,100[16.7 µM],0,0
COc1ccc(-c2ccc(=O)n(CC(=O)NC3CCc4ccccc43)n2)cc1OC (stereo not given),0,0,-,0,47,0
CC(C)c1c(C(=O)N/N=C/c2cccnc2)nnn1-c1nonc1N,-20,0,0,0,0,0
Cc1ccc(-c2cc(=O)c3cc(F)ccc3[nH]2)cc1,0,0,0,0,0,0
Cc1onc(-c2ccccc2)c1C(=O)NC(=S)NNC(=O)c1cccnc1,0,0,0,0,0,0
CC(C)NC(=O)Nc1cccc2c1O[C@@H](CN(C)S(=O)(=O)c1ccc(F)cc1)[C@H](C)CN([C@H](C)CO)C2=O,0,0,0,0,0,0
O=C(C[C@H]1CC[C@@H](NS(=O)(=O)c2ccc(F)cc2)[C@H](CO)O1)NCc1ccncn1,0,-,0,0,0,0
O=C(/C=C/c1ccccc1Cl)N(Cc1ccccc1)C1CCS(=O)(=O)C1 (stereo not given),-,-,-,0,0,-
O=C(Cc1ccccn1)NCC[C@@H]1CC[C@H](NC(=O)Nc2ccc(C(F)(F)F)cc2)[C@@H](CO)O1,0,-,0,0,0,14
O=C1NC[C@H](CCCCN2C[C@H](Cc3ccccc3)N(CC3CCCCC3)C(=O)C2=O)N(CCc2ccc(O)cc2)C1=O,-21.4,-,-,0,0,0
Cc1ccc(-c2nnn(CC(=O)N3CCN(c4nc5ccccc5s4)CC3)n2)cc1,-,0,0,0,211,-
C[C@@H]1CN([C@H](C)CO)S(=O)(=O)c2ccc(C#CC3CC3)cc2O[C@H]1CN(C)Cc1ccccn1,0,0,0,0,0,17
O=C1CN(C(=O)c2ccc(Br)o2)C(c2ccc(F)cc2)c2cc(Cl)ccc2N1 (stereo not given),-,0,0,?,-,-
Cc1cc(O)cc2c1C1CCC3(C)C(=O)CCC3C1C=C2 (stereo not given),0,0,-,0,0,8.3
CCCC#Cc1ccc(CC[C@H]2O[C@H]3CC[C@@H](CO)O[C@H]3C[C@@H]2n2cc(C(C)(C)O)nn2)cc1,-,-,-,-,-,0
C[C@H](CO)N1C[C@H](C)[C@@H](CN(C)S(=O)(=O)c2ccccc2F)OCc2ccccc2-c2ccccc2C1=O,0,-,-,-,0,-
COc1ccc(S(=O)(=O)N2c3ccc(F)cc3CCC2C)cc1 (stereo not given),-28,0,0,0,0,-
COc1ccccc1C#Cc1cnc2c(c1)C(=O)N([C@@H](C)CO)C[C@@H](C)[C@@H](CN(C)C(C)=O)O2,0,0,0,0,0,0
O=C(NCCN1C(=O)S/C(=C\c2ccc(OC(F)F)cc2)C1=O)c1cnccn1,0,-,-,-,0,13.2
O=C(Nc1ccc(S(=O)(=O)N2CCCC2)cc1)c1ccc(OCC2CCCO2)cc1 (stereo not given),-19.8,0,0,0,0,0
C[C@@H]1CN([C@@H](C)CO)C(=O)c2cc(-c3ccccc3F)cnc2O[C@H]1CN(C)C(=O)CN(C)C,0,0,0,0,0,0
COc1cccc(-c2cc(C(=O)Nc3cc(C)on3)no2)c1,-,-,-,0,72.8,-
CC(C)C#Cc1ccc2c(c1)O[C@@H](CN(C)C(=O)C1CCCCC1)[C@H](C)CN([C@H](C)CO)S2(=O)=O,0,0,-,58[16.7 µM],0,0
SMILES,rRNA inh HTS,miR122 inh,Cneo AK release,Env fusion inh,GSIS activator,CFTR F508del cor
COc1ccccc1-c1nnc2sc(C3CCCCC3)nn12,-,0,-,0,0,-
CC1C(=O)OC(c2ccc(Br)cc2)C(C)(C)C1=O (stereo not given),-43,-,0,0,0,0
O=C(O)c1ccc(NCc2cccnc2)c([N+](=O)[O-])c1,0,0,0,0,0,0
C[C@@H]1CN([C@H](C)CO)C(=O)c2cc(NC(=O)c3ccncc3)ccc2O[C@@H]1CN(C)Cc1ccccc1,0,0,0,0,0,0
Cc1cc(=O)[nH]c(SCC(=O)c2ccc(F)c(C)c2)n1,0,0,0,0,0,0
CCCN1C[C@@H](C)[C@@H](OC)CN(C)C(=O)c2cc(NC(=O)c3cnccn3)ccc2OC[C@@H]1C,0,-,0,0,0,0
Cc1noc(C)c1NC(=O)Nc1ccc2c(c1)C(=O)N(C)[C@H]1CC[C@H](CC(=O)Nc3ccccc3F)O[C@@H]1CO2,0,0,0,-,0,0
O=S(=O)(N/N=C1/CC(c2ccccc2)Oc2ccccc21)c1ccccc1 (stereo not given),-12,-,-,0,-,0
COc1ccc(NC(=O)N(C)C[C@@H]2OCCCC[C@@H](C)Oc3ccc(NC(=O)Nc4ccc5c(c4)OCO5)cc3C(=O)N([C@@H](C)CO)C[C@H]2C)cc1,0,0,88,0,0,0
CCCOP(=O)(c1ccc(N(C)C)cc1)C(O)c1c(Cl)cccc1Cl (stereo not given),0,0,0,73,0,0
